Assay outcomes: PubChem, several laboratories
MC4R antagonist: human MC4R antagonism in cAMP assay | inhibition, % at 6.5 µM | actives 0.48% (n = 360,000) | P32245 | MC4R-expressing cells, MTII-stimulated cAMP, LANCE TR-FRET;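 active = inhibition above its plate's cutoff, the mean of tested wells on that plate plus 3 SD, cut at about 29% in these data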
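Assay system: human MC4R-expressing U2OS cells; reagent: Melanotan II stimulation of cells; dosing: 6.5 µM single dose; timing: compound 30 min, challenge 1 h, detection 1 h; signal: TR-FRET cAMP assay; replicates: one well per compound, no replicates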
ABCB6 inh 2: blocks the human ABCB6 transporter | Q9NP58 | K562-ABCB6 porphyrin accumulation, flow cytometry, 1 h; active compounds read low | fluorescence ratio to DMSO, % at 10 µM | actives 0.19% (n = 360,000);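 active = fluorescence ratio to DMSO below 75%, the collection mean minus 3 SD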;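 note: signal is porphyrin accumulated inside mitochondria; lower ratio means ABCB6 inhibition with less porphyrin fluorescence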
Target sequence (Q9NP58 whole entry, looked up): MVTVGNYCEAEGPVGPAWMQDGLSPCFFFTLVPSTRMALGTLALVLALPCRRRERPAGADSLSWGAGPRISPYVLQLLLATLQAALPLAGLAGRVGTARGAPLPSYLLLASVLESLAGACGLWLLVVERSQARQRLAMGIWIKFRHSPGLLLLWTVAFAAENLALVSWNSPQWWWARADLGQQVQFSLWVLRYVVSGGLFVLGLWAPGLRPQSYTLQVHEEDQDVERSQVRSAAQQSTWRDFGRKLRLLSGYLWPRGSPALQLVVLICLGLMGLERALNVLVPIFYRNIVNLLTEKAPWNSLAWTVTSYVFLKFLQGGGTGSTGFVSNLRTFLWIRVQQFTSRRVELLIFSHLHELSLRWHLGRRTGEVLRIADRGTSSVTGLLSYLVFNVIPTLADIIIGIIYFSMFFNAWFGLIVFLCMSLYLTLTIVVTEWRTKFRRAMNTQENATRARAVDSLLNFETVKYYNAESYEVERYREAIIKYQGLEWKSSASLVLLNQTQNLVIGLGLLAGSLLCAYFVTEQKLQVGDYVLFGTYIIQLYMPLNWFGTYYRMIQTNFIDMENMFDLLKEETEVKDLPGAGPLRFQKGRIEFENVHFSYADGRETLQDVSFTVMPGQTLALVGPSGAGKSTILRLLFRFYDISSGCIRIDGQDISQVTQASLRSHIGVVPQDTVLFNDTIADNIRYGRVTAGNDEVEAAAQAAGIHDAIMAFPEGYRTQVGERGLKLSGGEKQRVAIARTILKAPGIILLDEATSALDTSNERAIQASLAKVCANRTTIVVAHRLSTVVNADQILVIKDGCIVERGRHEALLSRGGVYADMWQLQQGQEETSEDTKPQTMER
TbMetRS inhib: Trypanosoma brucei MetRS inhibition. actives 0.4% (n = 360,000). AID 624268. purified T. brucei MetRS, ATP depletion, Kinase-Glo luminescence. inhibition, % at 11.9 µM;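 active = inhibition above a per-plate cutoff of the control wells' mean inhibition plus 3 SD, cut at about 5.5% in these data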
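Material: T. brucei methionyl-tRNA synthetase, purified; reagent: substrates ATP, L-methionine and bulk Escherichia coli tRNA; dosing: 11.9 µM single point; timing: 15 min plus 2 h at 25 °C; detection: luminescence of leftover ATP; evaluation: % inhibition; control set: DMSO-only wells as low control; replicates: singlicate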
MC4R barr agon: agonists of human melanocortin 4 receptor (MC4R) beta-arrestin; P32245; U2OS MC4R beta-arrestin complementation, luminescence; percent of melanotan II response, DMSO zero; activation, % at 8.9 µM; actives 0.98% (n = 360,000); AID 540308;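 active = activation above a per-plate cutoff, the mean activation of sample wells on that plate plus 3 SD, cut at about 8% in these data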
hiPSC survival: enhancers of human iPSC single-cell survival | hiPSC single-cell survival, ATPlite luminescence; 100% = ROCK inhibitor wells, 0% = DMSO | survival enhancement, % at 20 µM | actives 0.044% (n = 360,000); in the data active = survival enhancement above about 18%;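 note: cells exposed to compounds for 16 hours before the ATP read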
Exocytosis inh: lytic granule exocytosis inhibition | TALL-104 LAMP-1 surface exposure, flow cytometry; cells stimulated with thapsigargin and PMA | inhibition, % at 10 µM | actives 0.66% (n = 360,000) | AID 651702;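 active = inhibition above about 55%, limit read from the data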
MC4R barr conf: human MC4R beta-arrestin agonism confirmation; shares compounds with MC4R barr agon; U2OS MC4R beta-arrestin recruitment, luminescence; scaled DMSO 0%, Melanotan II 100%; activation, % at 8.9 µM; actives 31% (n = 2,400); AID 602192;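 active = mean activation across replicates above the hit cutoff set in the earlier primary screen, cut at about 8% in these data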
MOR DOR agonist: activates mu-delta opioid heterodimer, MC4R agonist counter-screen | shares compounds with MC4R barr agon | U2OS PathHunter beta-arrestin, beta-gal luminescence; percent of deltorphin B response, DMSO zero | activation, % at 9.2 µM | actives 5.8% (n = 2,400) | AID 602194;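 active = mean activation across replicates exceeds the hit threshold derived in the earlier primary screen, cut at about 18% in these data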
Each line names hits and unclear results; the compound was inactive in the other large screens (follow-up assays come after a bar, where shown); ! = not confirmed by another sample. Sampled rows, rich in hits. Any-hit rate of the full collection: about 2.6%.

N#Cc1ccsc1NC(=O)COC(=O)c1ccc2ccccc2c1	MC4R barr agon 17 | MC4R barr conf inactive | MOR DOR agonist inactive
COc1cccc(CC2(CO)CCCN(Cc3ccc(C)s3)C2)c1 (stereo unspecified)	none
C/C(=N/NC(=O)CSCc1ccc(Cl)cc1)c1cccc(NC(=O)c2ccccc2)c1	MC4R barr agon 22 | MC4R barr conf inactive | MOR DOR agonist inactive
O=C(Nc1ccccc1)c1sc(Cl)nc1-c1ccccc1	none
CCC(=O)OCc1cc2cccc(C)c2[nH]c1=O	none
COc1ccc(/C=C2\SC(=S)N(CCCC(=O)Nc3ccc(O)cc3)C2=O)cc1	MC4R barr agon 17 | MC4R barr conf 10 | MOR DOR agonist inactive
Cc1nnc(NC(=O)c2sc3ccccc3c2Cl)s1	none
CC1(C(=O)NS(=O)(=O)c2ccccc2Cl)CCN1C(=O)C1(c2ccc(Cl)cc2)CCC1 (stereo unspecified)	none
C/C(=N\NC(=O)Nc1ccccc1)c1ccc2ccccc2c1	MC4R barr agon 21 | MC4R barr conf inactive | MOR DOR agonist inactive
O=C(Nc1nnc(C2CC2)s1)c1ccc(Cl)c(S(=O)(=O)N2CCc3ccccc3C2)c1	MC4R barr agon 11 | MC4R barr conf inactive | MOR DOR agonist inactive
O=C(CSc1nnc(-c2ccccn2)n1Cc1ccccc1)N1CCOCC1	none
CC1CCCC(C)N1C(=O)CSc1nnc(COc2ccccc2)n1-c1ccccc1 (stereo unspecified)	none
O=C(Nc1cccc([N+](=O)[O-])c1)c1cccc(C(=O)Nc2cccc([N+](=O)[O-])c2)c1	none
Cc1ccc(Cl)cc1-n1c(SCC(=O)NCCC2=CCCCC2)nc2n[nH]c(C)c2c1=N	none
CC(C)(C)c1ccc(C(=O)O)c(C(=O)c2ccc(C(=O)O)cc2)c1	none
CC(C)(C)C1CCC(CN2C(Nc3ccccc3)=NC[C@@H]2Cc2ccccc2)CC1 (stereo partly specified)	MC4R barr agon 14 | MC4R barr conf 11 | MOR DOR agonist inactive
COc1ccc(COc2ccsc2C(=O)Nc2ccc(Cl)c(Cl)c2)cc1	MC4R barr agon 12 | MC4R barr conf 25 | MOR DOR agonist inactive
Cc1ccc(C(=O)N2CCN(CCNC(=O)C(=O)NCc3ccc(Cl)cc3)CC2)cc1	none
Cc1ccc(-n2nc(C)c3c(C)c(CCC(=O)NCC4CCCO4)c(=O)n(C)c32)cc1 (stereo unspecified)	none
Cc1ccsc1C(=O)Nc1ccc(OCc2ccccc2)cc1	MC4R barr agon 9.7 | MC4R barr conf inactive | MOR DOR agonist inactive
CC(C)c1ccc(/C=N/n2nnnc2Nc2ccccc2)cc1	MC4R barr agon 11 | MC4R barr conf 15 | MOR DOR agonist inactive
CCC(=O)Nc1sc2c(c1C#N)CCCCC2	none
CCOC(=O)C1(C)CCN1C(=O)c1ccc(C#N)cc1 (stereo unspecified)	none
CC(/C=C/C=C/c1ccccc1)=N/NC(=O)CNc1ccc(C)cc1	MC4R barr agon 13.8 | MC4R barr conf inactive | MOR DOR agonist inactive
Cc1cccc(NC(=S)N/N=C/c2ccc(Cl)c([N+](=O)[O-])c2)c1	MC4R barr agon 22 | MC4R barr conf inactive | MOR DOR agonist inactive
O=C(Cc1coc2ccc3ccccc3c12)Nc1nnc(C2CC2)s1	MC4R barr agon 27 | MC4R barr conf 9.5 | MOR DOR agonist inactive
COc1ccc(C(=O)Nc2ccc(Nc3ccccc3)cc2)cc1[N+](=O)[O-]	none
COc1cccc(-c2cnc3c(NC=O)cc(-c4cccc(NC(C)=O)c4)cn23)c1	MC4R barr agon 12 | MC4R barr conf 12 | MOR DOR agonist inactive
O=C(Nc1nc2cc3c(cc2s1)OCO3)c1ccc(N2C(=O)CCC2=O)cc1	MC4R barr agon 12 | MC4R barr conf inactive | MOR DOR agonist inactive
Cc1ccc2c(c1)c1c(n2CC(O)Cn2c(C)nc3ccccc32)CCCC1 (stereo unspecified)	MC4R barr agon 9.6 | MC4R barr conf inactive | MOR DOR agonist inactive
Cc1sc2ncnc(N3CCC(C(=O)Nc4ccc(C#N)cc4)CC3)c2c1C	MC4R barr agon 11 | MC4R barr conf inactive | MOR DOR agonist inactive
Cc1ccsc1/C=N/n1c(-c2cc(-c3ccccc3)n[nH]2)n[nH]c1=S	MC4R barr agon 12 | MC4R barr conf inactive | MOR DOR agonist inactive
COc1cc(CNCCc2c[nH]c3ccccc23)ccc1OCc1ccccc1F	none
CC12CCC3C(CCC4CC(O)CCC43C)C1CC(O)C2 (stereo unspecified)	none
Cc1ccc(OCc2n[nH]c(=S)n2-c2ccc(Br)cc2)cc1	none
O=C(O)CN1C(=O)/C(=C\c2cc(Br)ccc2OCc2ccc(Cl)cc2Cl)SC1=S	MC4R barr agon 11 | MC4R barr conf inactive | MOR DOR agonist inactive
CCCCCCCCNS(=O)(=O)CCNCCc1ccccc1	MC4R barr agon 10.0 | MC4R barr conf 16 | MOR DOR agonist inactive
CCN=C1SC(CC(=O)Nc2sc3c(c2C#N)CCCC3)C(=O)N1CC (stereo unspecified)	MC4R barr agon 12 | MC4R barr conf inactive | MOR DOR agonist inactive
COc1ccc(NC(=O)COC(=O)c2c(NC(C)=O)sc(C)c2C)cc1	MC4R barr agon 31 | MC4R barr conf 18 | MOR DOR agonist inactive
CCOc1ccc2nc(NC(=O)c3cccc(-c4cc5ccccc5oc4=O)c3)sc2c1	MC4R barr agon 24 | MC4R barr conf 13 | MOR DOR agonist inactive
CC(=O)Nc1ccc(NC(=S)NC(=O)/C=C/c2ccco2)cc1	none
COc1ccccc1COCC(O)CNCCc1ccc(C(F)(F)F)cc1 (stereo unspecified)	MC4R barr agon 11 | MC4R barr conf inactive | MOR DOR agonist inactive
COC(=O)Cn1c(CN2CCN(c3ccccc3F)CC2)nc2c1c(=O)n(C)c(=O)n2C	none
COc1ccc(CCN2C(=O)C(Oc3ccccc3)C2c2ccc3c(c2)OCO3)cc1 (stereo unspecified)	MC4R barr agon 18 | MC4R barr conf inactive | MOR DOR agonist inactive
COc1ccc(Cc2nn3c(-c4cc(OC)c(OC)c(OC)c4)nnc3s2)cc1	none
CC(=O)Nc1cccc2ccc(O)cc12	none
COCCNc1nnc(SC(C)C(=O)Nc2c(C)n(C)n(-c3ccccc3)c2=O)s1 (stereo unspecified)	none
Cc1cccc(NCC(=O)N/N=C\c2cccc(Oc3ccccc3)c2)c1	MC4R barr agon 11.9 | MC4R barr conf inactive | MOR DOR agonist inactive
CCC(C)NC(=O)CSc1nc2ccccc2c(=O)n1-c1c(C)n(C)n(-c2ccccc2)c1=O (stereo unspecified)	none
CC(C)c1nnc(NC(=O)CS(=O)(=O)Cc2ccccc2)s1	none
